Measured values taken from the EternaBench riboswitch data.

Test system: MS2 coat protein
Test: apparent Kd, MS2 coat protein; higher = weaker binding; RNA-MaP array
Procedure, shortened: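 Fluorescently labeled MS2 coat protein, from 1.5 nM to 3 μM, was incubated at room temperature with designed RNAs transcribed on an Illumina sequencing chip from sequenced DNA templates. Times ran from 0.8–1.5 h at the lowest concentrations to 10–20 min at the highest, in Tris-HCl pH 7.5 buffer with KCl, MgCl2, BSA, DTT, tRNA and Tween20, with or without input ligand. Each apparent Kd is the median of per-cluster binding-curve fits, and designs with fewer than 10 measured clusters were excluded.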

[1] = designed as: ON switch for flavin mononucleotide, no ligand
[2] = ligand present: flavin mononucleotide, designed as: ON switch for flavin mononucleotide
[3] = designed as: OFF switch for flavin mononucleotide, no ligand
[4] = ligand present: flavin mononucleotide, designed as: OFF switch for flavin mononucleotide

Row | Sequence | apparent Kd [1] [nM] | apparent Kd [2] [nM] | apparent Kd [3] [nM] | apparent Kd [4] [nM] | other results
1 | CUAAGCUCGGACAAGGAUAUUAAUUACUAGACAUGAGGAUCACCCAUGUCAACAGACUGGAGGAUUAAGAAGGUGAUUGAAAACCC | 21.8 | 19.4 |  |  | 
2 | CUAAUGGAAGGAUAUACAUGAGGAUCACCCAUGUUUAAGUGAUUAGCGAAUUGUCAACGUAGAAGGUCCAAUUA |  |  | 42.6 | 84.3 | 
3 | CUACCUACAGGAUAUACAUGAGGAUCACCCAUGUUUCAACGUGGAACAGGUUGAACAUGUAGAAGGGAAUCGUU |  |  | 20.4 | 17.2 | 
4 | CUACGCAUAGGAUAUGCCUACUGGGACAUGAGGAUCACCCAUGUGUUAUUAUCAGCUCCGGCAGAAGGAUGGUACU |  |  | 29.1 | 11.8 | 
5 | CUACGGACGGAAGGAUAUAUACGGGUGCCCAGUAUAGAAGGUCCAUACAUGAGGAUCACCCAUGUCAUUAAACCUACGGAGGAG | 145 | 80.6 |  |  | 
6 | CUCCCACAUGAGGAUCACCCAUGUAUGAAAAUACAAGGAUAUGGCGUCCUGAUUAGCGGCCCAGAAGGUGUGCUUU | 114 | 70.2 |  |  | 
7 | CUCCUCACCGUGAGGAUAUAGUAUUCCGGUUGUUACUAGAAGGCACAUGAGGAUCACCCAUGUUACGGUUCCCA |  |  | 13.4 | 50.6 | 
8 | CUCCUGGAAGGAUAUGUGUUUCAGGACAUGAGGAUCACCCAUGUAGAACCUCUCUCCCGCACAGAAGGUCCAUUGU |  |  | 74.3 | 247 | 
9 | CUGAACUAAGGAUAUACGGCCCUCAAUUAUAAUUCUGUGAAACAUGAGGAUCACCCAUGUAGAAGGUAGUCGAC |  |  | 14.1 | 18.1 | 
10 | CUGACGUAGGAAGAUAUCUGGAACAAGGAUACCAGUAAACCAACAUACCCUUGGCAGCCUAAAACAUGAGGAUCACCCAUGUAAU |  |  |  |  | apparent Kd (designed as: OFF switch for theophylline, no ligand): 12.4 nM; apparent Kd (ligand present: theophylline, designed as: OFF switch for theophylline): 14.6 nM
11 | CUGUUAAGUAAAGGAUAUCCUCCAACAGCUAGAGGAGAAGGUUACUCCUUAAUCCACAUGAGGAUCACCCAUGUUAGUGUAAGU | 11.5 | 10.1 |  |  | 
12 | CUGUUACAUGAGGAUCACCCAUGUUUUUGGUUAAGAGGAUAUGGCACAUGGUUAAACGUUCCAGAAGGCUUUGCAC | 11.8 | 8.94 |  |  | 
13 | CUGUUCGUAGGAUAUACUGAAACACGGGACAUUCUGAUUAGACAUGAGGAUCACCCAUGUAGAAGGACGCACGU |  |  | 17.4 | 16.9 | 
14 | CUUAUCAUAGGAUAUACAUGAGGAUCACCCAUGUAGUAGCAUAUAUAUAGUUUCCCAAGUAGAAGGAUGUACAC |  |  | 9.43 | 7.9 | 
15 | CUUCAACAUGAGGAUCACCCAUGUAGUGAUACCAGUCACUCAUACGACCCUUGGCAGCACAUUUUCUGUCGGCAUGUAGACGAUC |  |  |  |  | apparent Kd (designed as: ON switch for theophylline, no ligand): 121 nM; apparent Kd (ligand present: theophylline, designed as: ON switch for theophylline): 59.9 nM
16 | CUUGAACCAUCACAUGAGGAUCACCCAUGUAGACUAUAAACUGAGGAUAUCACAGCGAGCAGUCAUGAGAAGGCAGAAUGACGG | 15.3 | 13.6 |  |  | 
17 | GAAAAGGACAAAGGAUAUGGGUAGGCAAUCAAUCCAGAAGGUAGACCAGGCAACCUAAACAAACAUGAGGAUCACCCAUGUUAG | 16.6 | 14.3 |  |  | 
18 | GAAAUCAGAGGAUAUCAGUCAUGUCACAUGAGGAUCACCCAUGUUUGUGUUUUGGUAGAUUGAGAAGGCUGCGACC |  |  | 16.6 | 9.66 | 
19 | GAAGUCGCCGAGAAGGGAGCGAAACUCUCUAUCACAUGAGGAUCACCCAUGUAGUUCUCGUGAGCUCAGGAUAUCGUCGAACGC |  |  | 14.5 | 10.5 | 
20 | GACAGACAUGAGGAUCACCCAUGUGAUACAGGCGUAGGAUAUUCGUGAGGAUACAGAAAAGAAGAAGGACGGGAAG | 40.3 | 38 |  |  | 
21 | GACCGGUAUCCAGGAUAUGCAAUUAUUUACAUGAGGAUCACCCAUGUCGCAAGAGUAGGGGUGUAGCAGAAGGGGACAACAGCA |  |  | 70.7 | 62.7 | 
22 | GAGUCGCGAGGAUAUGGAAUGGACUACAUGAGGAUCACCCAUGUCCUUUCCCUUGUUUGUCCAGAAGGCGCCAUCC |  |  | 27 | 24.4 | 
23 | GAUCAUUUAGUGAGGAUAUGUCUCCUGCAAAGUCGACAGAAGGCACAUGAGGAUCACCCAUGUUCGCUUCGGAU |  |  | 5 | 5.75 | 
24 | GCAGGACAUGAGGAUCACCCAUGUGAGGGCAGAGGAGGAUAUAACUACCACUAUUGAUCGUUAGAAGGCCUAGAGG | 40 | 26 |  |  | 
25 | GCCAUAAAAGAGAAGGGCGGCCACCUACGAACCGCAGGAUAUCUUUGCUUUCCUCGGACAUGAGGAUCACCCAUGUGGCCAAUA |  |  | 97.3 | 160 | 
26 | GCCCGGACACAAGGAUAUCAGACCAAUACAUGAGGAUCACCCAUGUCGGGCCUCUAAGUACGACCUGAGAAGGUGUCUCCCAGU |  |  | 421 | 345 | 
27 | GCCGACCUCACAUGAGGAUCACCCAUGUGCCGGAAACUACUGAGAAGGGCUCUAAUUCCAGGCGAGCAGGAUAUCAUAAAAUAG | 17.4 | 8.78 |  |  | 
